In ChEMBL document CHEMBL4402595, “Discovery of Orally Bioavailable Chromone Derivatives as Potent and Selective BRD4 Inhibitors: Scaffold Hopping, Optimization, and Pharmacological Evaluation” (J Med Chem, 2020):

How the values were obtained:
[1] = biological target: T1, Bromodomain-containing protein 4 (Homo sapiens, UniProt O60885); experiment: Inhibition of BRD4 in poly(I:C)-stimulated human SAECs TLR3-inducible CIG5 gene expression pre-incubated for 24 hrs before poly(I:C) stimulation for 4 hrs by qRT-PCR analysis
[2] = biological target: T1, Bromodomain-containing protein 4; experiment: Inhibition of BRD4 in poly(I:C)-stimulated human SAECs TLR3-inducible IL-6 gene expression pre-incubated for 24 hrs before poly(I:C) stimulation for 4 hrs by qRT-PCR analysis
[3] = biological target: T1, Bromodomain-containing protein 4; experiment: Binding affinity to recombinant BRD4 BD2 (unknown origin) incubated for 1 hr by TR-FRET assay
[4] = biological target: Bromodomain-containing protein 2 (Homo sapiens, UniProt P25440); experiment: Binding affinity to recombinant BRD2 BD2 (unknown origin) incubated for 1 hr by TR-FRET assay
Bromodomain-containing protein 2, sequence (P25440 whole entry): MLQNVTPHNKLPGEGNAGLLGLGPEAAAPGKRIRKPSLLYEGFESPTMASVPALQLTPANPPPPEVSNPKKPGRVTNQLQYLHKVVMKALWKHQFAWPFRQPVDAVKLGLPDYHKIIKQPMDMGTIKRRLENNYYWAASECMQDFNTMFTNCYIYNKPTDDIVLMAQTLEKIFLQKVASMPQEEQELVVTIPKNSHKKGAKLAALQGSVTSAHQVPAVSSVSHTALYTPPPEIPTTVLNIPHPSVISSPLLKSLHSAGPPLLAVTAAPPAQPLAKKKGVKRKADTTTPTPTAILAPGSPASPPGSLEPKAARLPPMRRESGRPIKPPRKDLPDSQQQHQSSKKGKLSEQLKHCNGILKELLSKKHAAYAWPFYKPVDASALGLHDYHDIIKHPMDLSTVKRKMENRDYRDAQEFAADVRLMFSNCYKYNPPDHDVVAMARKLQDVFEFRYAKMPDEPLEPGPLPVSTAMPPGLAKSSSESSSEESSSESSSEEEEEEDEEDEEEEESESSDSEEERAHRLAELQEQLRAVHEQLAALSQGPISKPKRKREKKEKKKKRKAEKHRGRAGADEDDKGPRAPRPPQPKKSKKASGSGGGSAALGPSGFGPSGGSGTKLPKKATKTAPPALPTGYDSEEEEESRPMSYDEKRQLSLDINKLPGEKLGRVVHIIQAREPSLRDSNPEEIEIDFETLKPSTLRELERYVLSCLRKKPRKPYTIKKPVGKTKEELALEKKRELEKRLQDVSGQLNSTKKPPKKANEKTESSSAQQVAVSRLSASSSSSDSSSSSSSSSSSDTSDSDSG

[5] = Clearance in human liver microsomes; format: ADME, Microsome
CYP3A4 = CYP3A4 (Homo sapiens, UniProt P08684); experiment: Inhibition of CYP3A4 (unknown origin) at 10 uM using midazolam substrate relative to control; format: ADME; conditions: probe midazolam
CYP3A4, sequence (P08684 whole entry): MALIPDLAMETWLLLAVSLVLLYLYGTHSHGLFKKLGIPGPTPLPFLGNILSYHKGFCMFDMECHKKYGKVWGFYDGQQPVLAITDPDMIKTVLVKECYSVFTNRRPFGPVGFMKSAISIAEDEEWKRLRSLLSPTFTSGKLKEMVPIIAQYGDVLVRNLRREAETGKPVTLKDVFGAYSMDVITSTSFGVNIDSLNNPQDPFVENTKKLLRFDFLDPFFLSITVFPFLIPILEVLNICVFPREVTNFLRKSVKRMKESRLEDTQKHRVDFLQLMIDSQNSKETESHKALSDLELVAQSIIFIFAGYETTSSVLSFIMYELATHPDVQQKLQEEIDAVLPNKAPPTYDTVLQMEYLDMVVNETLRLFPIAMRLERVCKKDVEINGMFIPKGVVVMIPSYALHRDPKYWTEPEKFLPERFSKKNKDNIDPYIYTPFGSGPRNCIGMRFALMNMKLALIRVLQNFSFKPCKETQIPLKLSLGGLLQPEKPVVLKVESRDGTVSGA
Method in brief: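 The CYP3A4 assay was run with midazolam or with testosterone as substrate.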

CYP1A2 = biological target: T2, CYP1A2 (Homo sapiens, UniProt P05177); experiment: Inhibition of CYP1A2 (unknown origin) at 10 uM relative to control; format: ADME
T2 sequence (P05177 whole entry): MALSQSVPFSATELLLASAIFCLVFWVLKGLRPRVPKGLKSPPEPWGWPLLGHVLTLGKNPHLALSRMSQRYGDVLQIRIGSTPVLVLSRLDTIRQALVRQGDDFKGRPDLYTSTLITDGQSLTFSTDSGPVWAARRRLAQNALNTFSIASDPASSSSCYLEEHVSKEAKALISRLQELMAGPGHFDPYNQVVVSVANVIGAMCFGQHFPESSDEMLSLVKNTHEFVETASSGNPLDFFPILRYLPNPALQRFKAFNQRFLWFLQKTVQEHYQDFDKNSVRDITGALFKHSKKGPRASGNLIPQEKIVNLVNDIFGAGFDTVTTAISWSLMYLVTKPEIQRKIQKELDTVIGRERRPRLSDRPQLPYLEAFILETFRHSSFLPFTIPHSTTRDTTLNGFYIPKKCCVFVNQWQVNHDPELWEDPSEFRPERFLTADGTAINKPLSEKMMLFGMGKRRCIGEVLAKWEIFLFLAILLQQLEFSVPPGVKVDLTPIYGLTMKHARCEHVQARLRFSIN

CYP2D6 = CYP2D6 (Homo sapiens, UniProt P10635); experiment: Inhibition of CYP2D6 (unknown origin) at 10 uM relative to control; format: ADME
CYP2D6, sequence (P10635 whole entry): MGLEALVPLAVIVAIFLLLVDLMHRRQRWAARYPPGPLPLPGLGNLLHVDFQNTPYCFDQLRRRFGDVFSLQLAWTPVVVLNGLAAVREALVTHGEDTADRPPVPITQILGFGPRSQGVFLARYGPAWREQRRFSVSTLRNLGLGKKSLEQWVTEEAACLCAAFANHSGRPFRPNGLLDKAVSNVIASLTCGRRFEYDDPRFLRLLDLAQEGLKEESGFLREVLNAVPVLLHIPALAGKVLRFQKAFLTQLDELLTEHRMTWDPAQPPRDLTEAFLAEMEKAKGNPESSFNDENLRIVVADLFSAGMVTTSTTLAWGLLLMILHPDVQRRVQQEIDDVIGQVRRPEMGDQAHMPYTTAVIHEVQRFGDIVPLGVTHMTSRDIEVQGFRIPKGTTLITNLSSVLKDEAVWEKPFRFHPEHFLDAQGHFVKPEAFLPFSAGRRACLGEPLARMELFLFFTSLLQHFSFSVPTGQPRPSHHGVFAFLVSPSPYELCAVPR

[6] = biological target: Voltage-gated inwardly rectifying potassium channel KCNH2 (Homo sapiens, UniProt Q12809); experiment: Inhibition of human ERG
Voltage-gated inwardly rectifying potassium channel KCNH2, sequence (Q12809 whole entry): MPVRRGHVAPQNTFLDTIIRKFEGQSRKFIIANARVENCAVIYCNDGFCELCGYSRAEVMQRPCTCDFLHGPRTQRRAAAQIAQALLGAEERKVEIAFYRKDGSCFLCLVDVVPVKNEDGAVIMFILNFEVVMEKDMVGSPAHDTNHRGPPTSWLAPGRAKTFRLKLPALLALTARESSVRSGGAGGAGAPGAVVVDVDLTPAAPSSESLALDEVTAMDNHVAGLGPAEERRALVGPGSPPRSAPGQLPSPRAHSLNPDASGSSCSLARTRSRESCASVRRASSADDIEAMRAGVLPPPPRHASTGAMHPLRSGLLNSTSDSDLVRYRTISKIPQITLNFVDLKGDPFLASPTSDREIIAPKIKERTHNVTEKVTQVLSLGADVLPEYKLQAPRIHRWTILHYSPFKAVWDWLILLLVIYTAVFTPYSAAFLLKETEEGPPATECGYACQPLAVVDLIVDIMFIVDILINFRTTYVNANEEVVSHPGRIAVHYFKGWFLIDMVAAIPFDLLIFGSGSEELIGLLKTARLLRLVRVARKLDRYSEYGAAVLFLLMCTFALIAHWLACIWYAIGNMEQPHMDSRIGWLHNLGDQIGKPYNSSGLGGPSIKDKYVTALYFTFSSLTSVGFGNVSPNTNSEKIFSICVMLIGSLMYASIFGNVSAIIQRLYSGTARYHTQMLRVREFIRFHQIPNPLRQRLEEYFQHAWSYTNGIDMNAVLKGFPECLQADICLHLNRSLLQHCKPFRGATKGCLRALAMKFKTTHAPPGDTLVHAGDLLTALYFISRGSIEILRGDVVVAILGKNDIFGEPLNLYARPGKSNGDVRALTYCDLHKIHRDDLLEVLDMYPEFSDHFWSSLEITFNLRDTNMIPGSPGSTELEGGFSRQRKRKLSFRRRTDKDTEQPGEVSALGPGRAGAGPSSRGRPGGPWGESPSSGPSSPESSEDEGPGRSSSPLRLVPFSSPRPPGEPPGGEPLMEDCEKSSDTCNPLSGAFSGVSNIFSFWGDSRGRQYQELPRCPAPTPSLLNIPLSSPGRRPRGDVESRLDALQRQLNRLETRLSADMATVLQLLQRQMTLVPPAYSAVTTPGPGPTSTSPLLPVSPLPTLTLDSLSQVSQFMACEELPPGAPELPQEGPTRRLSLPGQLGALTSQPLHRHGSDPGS

| IC50 [1] [nM] | IC50 [2] [nM] | IC50 [3] [nM] | IC50 [4] [nM] | CLH [5] [µL/min/mg] | inhibition at 10 µM (CYP3A4) [%] | inhibition at 10 µM (CYP1A2) [%] | inhibition at 10 µM (CYP2D6) [%] | SMILES | IC50 [6] [nM] |
| --- | --- | --- | --- | --- | --- | --- | --- | --- | --- |
| 520 | 1100 | 684 | 845 |  |  |  |  | COc1cc(OC)c2c(=O)cc(-c3cc(C)c(OC[C@H](O)CN4CCCCC4)c(C)c3)oc2c1 |  |
|  |  |  |  | 5.6 | 9.5 | 0 | 0 | COc1cc(OC)c2c(=O)cc(-c3cc(C)c(OC[C@H](O)CN4CCN(C)CC4)c(C)c3)oc2c1 | > 30000 |
